This note sets out measurements from the RNAGym collection of RNA variant scans (doi:10.1038/s41586-018-0170-7).

B1: tRNA (parent)
chain: GUUCCGUUGGCGUAAUGGUAACGCGUCUCCCUCCUAAGGAGAAGACUGCGGGUUCGAGUCCCGUACGGAACG

In this data set the parent is B1. The data set can be described thus: yeast fitness, log relative to wild type (ln ratio); higher = fitter; tRNA-Arg(CCU), competitive growth, 37 C, 1 M NaCl. The essentials:
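For each genotype, fitness is defined as the natural log of its generation number over the wild type's. The tRNA-Arg(CCU) variant library was on a HIS3 centromeric plasmid in BY4742 with the chromosomal gene removed, and pools were first grown 4 generations in SC-HIS at 30 °C and then ~6.5 generations (~26.5 h) in SC-HIS 1M NaCl at 37 °C. Generations were calculated from OD-scaled log2 output/input frequency, weighted by inverse variance across replicates, using counts from 125 bp paired-end Illumina sequencing.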
As to G1A G6U C27U A43C C46U C66U A70U, the “yeast fitness (ln)” value was -0.368.

As to C46U C66U A70G, the “yeast fitness (ln)” value was -0.0429.

Regarding U2G G6A C27U A43C C66A A70U C71U, the “yeast fitness (ln)” value was -0.473.

For the variant U2C G6U A43C C66A A70G, the “yeast fitness (ln)” value is -0.0246.

In the case of G6A C27U C66A A70G, the “yeast fitness (ln)” value was -0.136.

On to U2G C27U C66A A69G A70U C71U, for which the “yeast fitness (ln)” value is -0.431.

As for G1A U2G G6U C46U, the “yeast fitness (ln)” value is -0.0886.

As for C27U C46U C66U A70U, the “yeast fitness (ln)” value is -0.0808.

As for C27U C46U C66U A70G, the “yeast fitness (ln)” value is -0.315.

Take G6U C66U A69G A70G C71U: the “yeast fitness (ln)” value was -0.293.

G1A C27U A43C C46U C66U A70G C71U: the “yeast fitness (ln)” value is -0.299.

Turning to U2G A43C C66U, the “yeast fitness (ln)” value was -0.19.

As to U2G C27U A43C C66U, the “yeast fitness (ln)” value is -0.214.

For G6U A43C C66A A70G, the “yeast fitness (ln)” value is -0.0733.

For the variant U2C A69G A70U, the “yeast fitness (ln)” value was -0.117.

In the case of U2G C27U C46U C66U A70G, the “yeast fitness (ln)” value was -0.117.

Regarding U2G C27U C46U C66U A70U, the “yeast fitness (ln)” value is -0.0345.

As to U2G A43C A69G, the “yeast fitness (ln)” value was determined as 0.00792.

U2G C46U C66A A69G A70U: the “yeast fitness (ln)” value was -0.0347.

Take G6A A43C C46U A69G A70G: the “yeast fitness (ln)” value is -0.216.

For the variant A43C C66U A69G A70U, the “yeast fitness (ln)” value was -0.224.

Regarding U2C G6A C27U C46U A69G A70U C71U, the “yeast fitness (ln)” value was -0.295.

Turning to G1A U2G G6U C66U A70U C71U, the “yeast fitness (ln)” value was -0.351.

Regarding G1A C46U C66U A69G A70U C71U, the “yeast fitness (ln)” value was -0.353.

With U2C G6A A70U, the “yeast fitness (ln)” value was -0.0455.

As to G1A U2G G6U C27U A43C C46U C66U A70G, the “yeast fitness (ln)” value is -0.564.

With G1A G6A C27U C66U A69G A70U C71U, the “yeast fitness (ln)” value is -0.387.

Consider G1A U2G G6U A70G, for which the “yeast fitness (ln)” value was -0.235.

For U2C G6A C27U A69G A70U C71U, the “yeast fitness (ln)” value is -0.309.

Take G1A U2C G6U C46U C66U C71U: the “yeast fitness (ln)” value was -0.0885.

Consider U2G C46U A69G, for which the “yeast fitness (ln)” value is -0.208.

For G1A G6A C27U A70G C71U, the “yeast fitness (ln)” value is -0.332.

In the case of U2G G6A C27U A43C C66A A69G A70G C71U, the “yeast fitness (ln)” value is -0.366.

Regarding U2C A43C A69G C71U, the “yeast fitness (ln)” value is -0.138.

Take G6U C27U C66U A70U C71U: the “yeast fitness (ln)” value is -0.36.

As for U2C G6A C27U A43C C66A C71U, the “yeast fitness (ln)” value is -0.333.

As for U2G G6U C66U C71U, the “yeast fitness (ln)” value was -0.203.

In the case of G1A U2G C46U C66A A69G A70U C71U, the “yeast fitness (ln)” value is -0.385.

As for G1A U2C A43C C71U, the “yeast fitness (ln)” value is -0.185.

As to G1A G6U A43C C66A A69G A70U C71U, the “yeast fitness (ln)” value was -0.344.

As to G1A U2G C27U A43C C46U C66A A70U C71U, the “yeast fitness (ln)” value is -0.35.

Take G6U A43C C46U C66A A69G: the “yeast fitness (ln)” value was 0.0709.

In the case of U2C C27U A43C C66A A69G A70U C71U, the “yeast fitness (ln)” value is -0.443.

As to G1A U2G C27U A43C C66U A70G, the “yeast fitness (ln)” value is -0.315.

On to G1A U2G G6U A43C C66U A70G C71U, for which the “yeast fitness (ln)” value is -0.419.

In the case of U2G C27U A43C C46U C66A A69G A70G C71U, the “yeast fitness (ln)” value was -0.183.

With U2C G6U C27U C46U A69G A70G, the “yeast fitness (ln)” value is -0.274.

G6U C27U C66U A70G C71U: the “yeast fitness (ln)” value is -0.37.

In the case of G1A G6U C27U A43C C66U A69G C71U, the “yeast fitness (ln)” value is -0.258.

In the case of U2C G6U A43C C46U C66U A69G C71U, the “yeast fitness (ln)” value was -0.347.

Turning to G1A U2C G6A C46U A69G A70U, the “yeast fitness (ln)” value was -0.0526.

As to G1A U2G A43C C46U C66U A70U C71U, the “yeast fitness (ln)” value was -0.242.

C66A A70U C71U: the “yeast fitness (ln)” value is -0.0544.

As to G1A G6U C27U C46U A70G C71U, the “yeast fitness (ln)” value was -0.262.

For the variant G1A U2C G6U C46U, the “yeast fitness (ln)” value stood at 0.0116.

For G1A U2G G6A C27U C46U C66U A70U C71U, the “yeast fitness (ln)” value is -0.0596.

For U2G G6U C66A A70U C71U, the “yeast fitness (ln)” value was -0.0189.

As to G1A U2C G6A C27U A43C C46U C66U A70G C71U, the “yeast fitness (ln)” value is -0.0245.

Take U2G G6U A43C A70G: the “yeast fitness (ln)” value was -0.173.

As to G1A U2G G6U C27U C46U C66U, the “yeast fitness (ln)” value is -0.271.

Turning to G1A C66U A69G A70G, the “yeast fitness (ln)” value was -0.176.

As to U2G C46U A69G A70U C71U, the “yeast fitness (ln)” value is -0.191.

For the variant G1A G6A C27U C66U A69G A70G, the “yeast fitness (ln)” value is -0.386.

With G1A G6A C66U A70U, the “yeast fitness (ln)” value is -0.0527.

As for G6A A43C C66A A70G C71U, the “yeast fitness (ln)” value is -0.275.

U2C G6U C27U C66U A70U: the “yeast fitness (ln)” value was -0.194.

Take G1A U2G C66U: the “yeast fitness (ln)” value was -0.159.

For G1A U2G C66A, the “yeast fitness (ln)” value was -0.0852.

G1A U2G G6U A43C C46U C66A A69G A70U C71U: the “yeast fitness (ln)” value is -0.314.

Consider G1A C46U C66A, for which the “yeast fitness (ln)” value stood at 0.0129.

For G1A G6U A43C C46U C71U, the “yeast fitness (ln)” value was -0.174.

On to U2G G6U C27U C46U A70U, for which the “yeast fitness (ln)” value is -0.176.

For G1A G6A C71U, the “yeast fitness (ln)” value is -0.363.

G1A U2G C27U C46U C66A A70G C71U: the “yeast fitness (ln)” value is -0.203.

For the variant U2G C66U A70U C71U, the “yeast fitness (ln)” value was -0.543.

Take G6U C27U A43C A69G A70G: the “yeast fitness (ln)” value is -0.401.

In the case of U2C A43C C46U A70G C71U, the “yeast fitness (ln)” value stood at 0.00238.

Take G1A A43C C66U A70U C71U: the “yeast fitness (ln)” value was -0.25.

Turning to U2C A43C C66A C71U, the “yeast fitness (ln)” value was -0.169.

Take U2G C27U C46U C71U: the “yeast fitness (ln)” value is -0.099.

As for G1A U2G G6A C27U A43C C46U C66U A70G, the “yeast fitness (ln)” value was -0.216.

For the variant G1A U2G C27U A43C C66U A69G A70G, the “yeast fitness (ln)” value is -0.492.

Regarding U2C G6U A43C C66A A69G A70G C71U, the “yeast fitness (ln)” value was -0.0618.
